{"source": "ChEMBL document CHEMBL1671711", "about": "“Serum and cerebrospinal fluid levels of colistin in pediatric patients” (Antimicrob Agents Chemother, 2010)", "assay_type_in_all_cases": "ADME, organism-based", "key": {"[1]": {"tested_on": "Serum", "assay": "Drug level in pediatric patient serum with gram-negative bacterial infection before initiation of 16 mg/kg/day, iv administered every 8 hrs for 93 days by LS/MS/MS analysis", "parameters": "route intravenous", "details": "human, in vivo", "summary_of_the_method": "(§1)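 Trough sampling: blood was drawn immediately before the 20-min IV CMS infusion (every 8 h), and CSF was taken from EVD systems within 1 h before infusion. Samples were stored at −80°C and analysed by LC-MS-MS for colistin, and for CMS via acid hydrolysis with subtraction. CSF was diluted 1:1 with serum. Values are means of two days.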"}, "[2]": {"assay": "Drug level in pediatric patient cerebrospinal fluid with gram-negative bacterial infection assessed as Colistin level at 18 mg/kg/day, iv administered every 8 hrs for 42 days measured after 30 mins by LS/MS/MS analysis", "parameters": "route intravenous", "details": "human, in vivo, 0.5 h", "summary_of_the_method": "(§2)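 Children (1 month to 14 years) received CMS in 30 to 50 ml normal saline by 20-min IV infusion every 8 h. CSF was taken from EVD systems alongside blood, after the end of infusion, and stored at −80°C. It was diluted 1:1 with serum, protein-precipitated, and analysed by LC-MS-MS for colistin A plus B against standards in pH 7.4 phosphate-buffered artificial-CSF Ringer with serum. Values are means of two days; course 1 was sampled once.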"}, "[3]": {"tested_on": "Serum", "assay": "Drug level in pediatric patient serum with gram-negative bacterial infection assessed as Colistin level at 16 mg/kg/day, iv administered every 8 hrs for 51 days measured after 30 mins by LS/MS/MS analysis", "parameters": "route intravenous", "details": "human, in vivo, 0.5 h", "summary_of_the_method": "(§3)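 Blood was drawn 30 min after the end of the 20-min IV CMS infusion, given every 8 h. Serum was separated by centrifugation, stored at −80°C, and assayed by LC-MS-MS for colistin A plus B (interday CV <4.4%, accuracy within ±1.9%). Values are means of two sampling days; course 1 was sampled once.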"}, "[4]": {"tested_on": "Serum", "assay": "Drug level in pediatric patient serum with gram-negative bacterial infection at 4.8 mg/kg/day, iv administered every 8 hrs for 7 days measured after 30 mins by LS/MS/MS analysis", "parameters": "route intravenous", "details": "human, in vivo, 0.5 h", "summary_of_the_method": "(§4)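 Serum was taken 30 min after the end of the 20-min IV CMS infusion (every 8 h) and stored at −80°C. It underwent acid hydrolysis with 1 M H2SO4 for 15–20 min, neutralisation with 1 M NaOH, and precipitation with acetonitrile containing 0.1% TFA. LC-MS-MS colistin before hydrolysis was subtracted from colistin after hydrolysis to give CMS. Values are means of two days.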"}, "[5]": {"assay": "Ratio of drug level in cerebrospinal fluid to Serum of pediatric patient with gram-negative bacterial infection assessed as Colistin level at 18 mg/kg/day, iv administered every 8 hrs for 42 days by LS/MS/MS analysis", "parameters": "route intravenous", "details": "human, csf", "summary_of_the_method": "(§5)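 Percentages are the ratio of mean CSF concentration to mean serum concentration from paired samples. Blood was drawn immediately before and 30 min after the 20-min IV CMS infusion (every 8 h); CSF came from EVD systems concurrently. Both were measured by LC-MS-MS, for colistin directly and for CMS after acid hydrolysis. Pairs were repeated on two days.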"}, "[6]": {"assay": "Ratio of drug level in cerebrospinal fluid to Serum of pediatric patient with gram-negative bacterial infection at 18 mg/kg/day, iv administered every 8 hrs for 42 days by LS/MS/MS analysis", "parameters": "route intravenous", "details": "human, csf", "summary_of_the_method": "as §5"}, "[7]": {"assay": "Ratio of drug level in cerebrospinal fluid to Serum of pediatric patient with gram-negative bacterial infection assessed as Colistin level at16 mg/kg/day, iv administered every 8 hrs for 93 days by LS/MS/MS analysis", "details": "human, csf", "summary_of_the_method": "as §5"}, "[8]": {"assay": "Ratio of drug level in cerebrospinal fluid to Serum of pediatric patient with gram-negative bacterial infection assessed as Colistin level at 16 mg/kg/day, iv administered every 8 hrs for 51 days by LS/MS/MS analysis", "parameters": "route intravenous", "details": "human, csf", "summary_of_the_method": "as §5"}, "[9]": {"assay": "Ratio of drug level in cerebrospinal fluid to Serum of pediatric patient with gram-negative bacterial infection at 16 mg/kg/day, iv administered every 8 hrs for 93 days by LS/MS/MS analysis", "parameters": "route intravenous", "details": "human, csf", "summary_of_the_method": "as §5"}, "[10]": {"assay": "Ratio of drug level in cerebrospinal fluid to Serum of pediatric patient with gram-negative bacterial infection before initiation of 18 mg/kg/day, iv administered every 8 hrs for 42 days by LS/MS/MS analysis", "parameters": "route intravenous", "details": "human, csf", "summary_of_the_method": "as §5"}, "[11]": {"assay": "Drug level in pediatric patient cerebrospinal fluid with gram-negative bacterial infection assessed as Colistin level at 16 mg/kg/day, iv administered every 8 hrs for 93 days measured after 30 mins by LS/MS/MS analysis", "parameters": "route intravenous", "details": "human, in vivo, 0.5 h", "summary_of_the_method": "as §2"}, "[12]": {"tested_on": "Serum", "assay": "Drug level in pediatric patient serum with gram-negative bacterial infection before initiation of 16 mg/kg/day, iv administered every 8 hrs for 51 days by LS/MS/MS analysis", "parameters": "route intravenous", "details": "human, in vivo", "summary_of_the_method": "as §1"}, "[13]": {"assay": "Ratio of drug level in cerebrospinal fluid to Serum of pediatric patient with gram-negative bacterial infection assessed as Colistin level at 10.4 mg/kg/day, iv administered every 8 hrs for 46 days by LS/MS/MS analysis", "parameters": "route intravenous", "details": "human, csf", "summary_of_the_method": "as §5"}, "[14]": {"tested_on": "Serum", "assay": "Drug level in pediatric patient serum with gram-negative bacterial infection at 16 mg/kg/day, iv administered every 8 hrs for 51 days measured after 30 mins by LS/MS/MS analysis", "parameters": "route intravenous", "details": "human, in vivo, 0.5 h", "summary_of_the_method": "as §4"}, "[15]": {"tested_on": "Serum", "assay": "Drug level in pediatric patient serum with gram-negative bacterial infection assessed as Colistin level at 4.8 mg/kg/day, iv administered every 8 hrs for 7 days measured after 30 mins by LS/MS/MS analysis", "parameters": "route intravenous", "details": "human, in vivo, 0.5 h", "summary_of_the_method": "as §3"}, "[16]": {"tested_on": "Serum", "assay": "Drug level in pediatric patient serum with gram-negative bacterial infection before initiation of 4.8 mg/kg/day, iv administered every 8 hrs for 7 days by LS/MS/MS analysis", "parameters": "route intravenous", "details": "human, in vivo", "summary_of_the_method": "as §1"}, "[17]": {"tested_on": "Serum", "assay": "Drug level in pediatric patient serum with gram-negative bacterial infection at 18 mg/kg/day, iv administered every 8 hrs for 42 days measured after 30 mins by LS/MS/MS analysis", "parameters": "route intravenous", "details": "human, in vivo, 0.5 h", "summary_of_the_method": "as §4"}, "[18]": {"assay": "Ratio of drug level in cerebrospinal fluid to Serum of pediatric patient with gram-negative bacterial infection before initiation of 16 mg/kg/day, iv administered every 8 hrs for 93 days by LS/MS/MS analysis", "parameters": "route intravenous", "details": "human, csf", "summary_of_the_method": "as §5"}, "[19]": {"assay": "Ratio of drug level in cerebrospinal fluid to Serum of pediatric patient with gram-negative bacterial infection before initiation of 10.4 mg/kg/day, iv administered every 8 hrs for 46 days by LS/MS/MS analysis", "parameters": "route intravenous", "details": "human, csf", "summary_of_the_method": "as §5"}, "[20]": {"tested_on": "Serum", "assay": "Drug level in pediatric patient serum with gram-negative bacterial infection at 10.4 mg/kg/day, iv administered every 8 hrs for 46 days measured after 30 mins by LS/MS/MS analysis", "parameters": "route intravenous", "details": "human, in vivo, 0.5 h", "summary_of_the_method": "as §4"}, "[21]": {"tested_on": "Serum", "assay": "Drug level in pediatric patient serum with gram-negative bacterial infection assessed as Colistin level at 18 mg/kg/day, iv administered every 8 hrs for 42 days measured after 30 mins by LS/MS/MS analysis", "parameters": "route intravenous", "details": "human, in vivo, 0.5 h", "summary_of_the_method": "as §3"}, "[22]": {"assay": "Drug level in pediatric patient cerebrospinal fluid with gram-negative bacterial infection at 4.8 mg/kg/day, iv administered every 8 hrs for 7 days measured after 30 mins by LS/MS/MS analysis", "parameters": "route intravenous", "details": "human, in vivo, 0.5 h", "summary_of_the_method": "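CMS was given by 20-min IV infusion in saline every 8 h, and CSF was taken from EVD systems after the end of infusion. The CSF–serum 1:1 mix was treated with 1 M H2SO4 for 15–20 min, then 1 M NaOH, then acetonitrile with 0.1% TFA. CMS was calculated as colistin after hydrolysis minus colistin before hydrolysis, by LC-MS-MS, with CMS controls of 0.25–18.5 μg/ml. Values are means of two days; course 1 was sampled once.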"}, "[23]": {"tested_on": "Serum", "assay": "Drug level in pediatric patient serum with gram-negative bacterial infection at 16 mg/kg/day, iv administered every 8 hrs for 93 days measured after 30 mins by LS/MS/MS analysis", "parameters": "route intravenous", "details": "human, in vivo, 0.5 h", "summary_of_the_method": "as §4"}}}
{"sequence": "COLISTIN", "values": [{"measurement": "Drug uptake", "setting": "[1]", "result": 0.75, "unit": "µg/mL"}, {"measurement": "Drug uptake", "setting": "[2]", "result": 0.07, "unit": "µg/mL"}, {"measurement": "Drug uptake", "setting": "[3]", "result": 1.6, "unit": "µg/mL"}, {"measurement": "Drug uptake", "setting": "[4]", "result": 2.86, "unit": "µg/mL"}, {"measurement": "Ratio", "setting": "[5]", "result": 3.2, "unit": "%"}, {"measurement": "Ratio", "setting": "[6]", "result": 0.4, "unit": "%"}, {"measurement": "Ratio", "setting": "[7]", "result": 34.8, "unit": "%"}, {"measurement": "Ratio", "setting": "[8]", "result": 7.2, "unit": "%"}, {"measurement": "Ratio", "setting": "[9]", "result": 3.1, "unit": "%"}, {"measurement": "Ratio", "setting": "[10]", "result": 0.6, "unit": "%"}, {"measurement": "Drug uptake", "setting": "[11]", "result": 0.46, "unit": "µg/mL"}, {"measurement": "Drug uptake", "setting": "[12]", "result": 0.93, "unit": "µg/mL"}, {"measurement": "Ratio", "setting": "[13]", "result": 3.4, "unit": "%"}, {"measurement": "Drug uptake", "setting": "[14]", "result": 9.89, "unit": "µg/mL"}, {"measurement": "Drug uptake", "setting": "[15]", "result": 0.29, "unit": "µg/mL"}, {"measurement": "Drug uptake", "setting": "[16]", "result": 0.28, "unit": "µg/mL"}, {"measurement": "Drug uptake", "setting": "[17]", "result": 7.98, "unit": "µg/mL"}, {"measurement": "Ratio", "setting": "[18]", "result": 50.9, "unit": "%"}, {"measurement": "Ratio", "setting": "[19]", "result": 3.1, "unit": "%"}, {"measurement": "Drug uptake", "setting": "[20]", "result": 7.9, "unit": "µg/mL"}, {"measurement": "Drug uptake", "setting": "[21]", "result": 2.2, "unit": "µg/mL"}, {"measurement": "Drug uptake", "setting": "[22]", "result": 0.06, "unit": "µg/mL"}, {"measurement": "Drug uptake", "setting": "[23]", "result": 8.41, "unit": "µg/mL"}]}
